MEKK2 WT-MEK5 – modulators of MEK5 binding to wildtype MEKK2, primary screen, biochemical, multiplex bead flow cytometry, Alexa488-MEK5; Alexa488-MEK5 binding to MEKK2 WT; actives lie on both sides; Mitogen-activated protein kinase kinase kinase 2 (Homo sapiens), Q9Y2U5; 290,000 tested, 1.1% active; binding response (% of control), % at 10 µM; AID 1531, 2009; in the data active = binding response below about 67% or above about 130%
Efflux pump mplx – inhibitors of Candida efflux pumps in yeast, primary screen, S. cerevisiae, Nile Red, multiplex; S. cerevisiae Candida pump triplex; inhibition, % at 10 µM; 330,000 tested, 0.44% active; AID 485275, 2010;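 active = plate passing quality check with inhibition over a set limit, or well fluorescence over plate mean plus 4 SD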;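 note: Nile Red retained in pooled yeast measured as flow cytometry median fluorescence; 0% = buffer negative control and 100% = Enniatin B positive control; higher means more Nile Red kept so more efflux inhibition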
ABCB1 block – ABCB1 efflux pump inhibitors, primary screen, cell-based, multiplex, flow cytometry, ABCG2 counter-screen; ATP-dependent translocase ABCB1 (Homo sapiens), P08183; CCRF-Adr cells, JC-1 efflux; inhibition, % at 6.6 µM; 190,000 tested, 0.067% active; AID 1326, 2008; in the data active = inhibition above about 40%;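 note: 0% = vehicle and 100% = reference inhibitor; higher value means more JC-1 retained so stronger ABCB1 efflux block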
ABCG2 inh – ABCG2 efflux pump inhibitors, primary screen, multiplex with ABCB1, IgMXP3 cells, flow cytometry; Broad substrate specificity ATP-binding cassette transporter ABCG2 (Homo sapiens), Q9UNQ0; JC-1 efflux; inhibition, % at 6.6 µM; 190,000 tested, 0.1% active;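 active = inhibition above 80%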;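 note: 0% = DMSO and 100% = nicardipine control wells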
Target sequence (Q9UNQ0 whole entry, looked up): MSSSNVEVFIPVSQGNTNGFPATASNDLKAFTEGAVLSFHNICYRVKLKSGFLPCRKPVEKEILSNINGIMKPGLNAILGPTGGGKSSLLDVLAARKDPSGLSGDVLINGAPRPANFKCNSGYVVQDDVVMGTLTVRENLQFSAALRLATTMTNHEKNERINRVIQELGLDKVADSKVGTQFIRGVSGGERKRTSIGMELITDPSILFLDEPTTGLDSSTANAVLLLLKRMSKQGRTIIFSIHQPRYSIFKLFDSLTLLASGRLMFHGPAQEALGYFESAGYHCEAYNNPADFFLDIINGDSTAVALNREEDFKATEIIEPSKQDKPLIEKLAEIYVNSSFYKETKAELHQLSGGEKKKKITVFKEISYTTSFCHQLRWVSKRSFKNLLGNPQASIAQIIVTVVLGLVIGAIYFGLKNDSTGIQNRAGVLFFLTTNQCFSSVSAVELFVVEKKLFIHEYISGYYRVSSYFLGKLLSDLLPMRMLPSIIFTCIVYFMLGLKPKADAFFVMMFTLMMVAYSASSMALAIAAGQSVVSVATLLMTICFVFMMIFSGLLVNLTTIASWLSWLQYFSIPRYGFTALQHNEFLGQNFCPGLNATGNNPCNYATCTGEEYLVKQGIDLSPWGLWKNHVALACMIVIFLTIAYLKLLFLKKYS
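test system = two drug-resistant human cell lines, ABCG2 and ABCB1 | amount = 3 million cells/mL final, two lines in 1:1 ratio | reagent = JC-1 transporter substrate | doses = one concentration, 6.6 µM final | incubation = 10 min at 25 °C | signal = flow cytometric JC-1 green MFI at 530 nm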
MEKK2mut PB1 HTS – MEK5 binding signal on mutant MEKK2 PB1, primary screen, biochemical, multiplex bead flow cytometry, Alexa488-MEK5 | Alexa488-MEK5 binding to MEKK2 mutant | percent response, % at 10 µM | 290,000 tested, 0.35% active | AID 1530, 2009; in the data active = percent response above about 24%, passing the limit was not always enough
MEKK3 PB1 HTS – modulators of MEKK3-MEK5 PB1 binding, primary screen, biochemical, wildtype MEKK3, multiplex bead flow cytometry, Alexa488-MEK5; Mitogen-activated protein kinase kinase kinase 3 (Homo sapiens), Q99759; binding response (% of control), % at 10 µM; bead-based flow cytometry, Alexa488-MEK5 binding to MEKK3; actives lie on both sides; 0 = blocked by unlabeled MEK5, 100 = vehicle; 290,000 tested, 1.4% active;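 active = binding response more than 3 SD above or below the average of its plate-row segment, actives on both sides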;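 note: Alexa488 bead fluorescence after subtracting the streptavidin-only scavenger bead signal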
Yeast cmpd fluor – counter-screen for efflux pump inhibitors: compound fluorescence; shares compounds with Efflux pump mplx; S. cerevisiae AD/pABC3, flow cytometry; fluorescence ratio to DMSO, % at 10 µM; 1,700 tested, 4% active;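 active = fluorescence ratio to DMSO above its plate's cutoff, the plate mean ratio plus 5 SD, cut at about 210% in these data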;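 note: unstained yeast with no Nile Red so the signal is compound autofluorescence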
CaMdr1 efflux inh – inhibitors of Candida albicans Mdr1 efflux, confirmation, flow cytometry, singleplex, Cherry Pick1 set. S. cerevisiae AD/CaMDR1, Nile Red efflux. 1,700 tested, 1% active. inhibition, % at 10 µM. shares compounds with Efflux pump mplx; in the data active = inhibition above about 26%;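 note: 0% = DMSO vehicle and 100% = reference inhibitor; higher means more Nile Red retained so more efflux inhibition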
Cdr2 pump inh – inhibitors of Candida albicans Cdr2 efflux pump, confirmation, S. cerevisiae AD/CaCDR2, flow cytometry, cherry pick 1, singleplex; 1,700 tested, 4% active; shares compounds with Efflux pump mplx; Nile Red retention ratio vs DMSO, % at 10 µM; Nile Red retention; AID 588520, 2011; in the data active = Nile Red retention ratio vs DMSO above about 190%;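 note: higher ratio means more blocking of Cdr2 efflux of the dye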
CaCdr1 efflux inh – inhibitors of Candida albicans Cdr1 efflux pump, confirmation, S. cerevisiae AD/CaCDR1, flow cytometry, cherry pick 1, singleplex; shares compounds with Efflux pump mplx; Nile Red efflux; inhibition, % at 10 µM; 1,700 tested, 1% active;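 active = inhibition above the screen-wide mean plus twice its standard deviation, cut at about 32% in these data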
An asterisk follows results filed as active; · = no result given. An excerpt weighted towards active compounds, which were near 2.5% of everything screened.

SMILES	MEKK2 WT-MEK5	Efflux pump mplx	ABCB1 block	ABCG2 inh	MEKK2mut PB1 HTS	MEKK3 PB1 HTS	Yeast cmpd fluor	CaMdr1 efflux inh	Cdr2 pump inh	CaCdr1 efflux inh
CCOc1ccc(CN2CCN(Cc3cc4c(cc3Cl)OCO4)CC2CCO)cc1 (centres undefined)	101.0	-0.2	·	·	-4.0	96.0	·	·	·	·
Cc1ccc(NC(=O)C(c2ccccc2)c2ccccc2)c(O)c1	95.0	-0.3	·	·	-6.0	99.0	·	·	·	·
Cn1cc(/C=C/c2cc[n+](C)cc2)c2cc(Cl)ccc21	118.0	5.9*	·	·	1.0	101.0	735.4*	2.9	99.3	2.0
CCOc1ccc(C(=O)NCc2ccco2)cc1	102.0	1.2*	0.3	2.4	2.0	99.0	104.6	0.0	108.0	-0.1
CCn1ncc(Br)c1C(=O)Nc1sc2c(c1C(N)=O)CCC2	101.0	0.0	0.7	6.9	1.0	99.0	94.4	-0.2	100.1	0.2
Fc1cccc2sc(N3CCCC3)nc12	95.0	0.0	0.4	1.6	-2.0	96.0	·	·	·	·
CCCOc1ccc(-c2c(C(=O)N/N=C/c3ccccc3)nnn2-c2nonc2N)cc1	97.0	0.1	·	·	0.0	97.0	112.7	0.0	100.7	-0.1
CCN(CC)CCNC(=O)C(=O)Nc1cc2c3c(c1)CCC(=O)N3CCC2	100.0	-0.2	·	·	2.0	104.0	·	·	·	·
Cc1cccc(S(=O)(=O)NCCC(=O)OCC(=O)Nc2ccc(C#N)cc2)c1	102.0	-0.1	0.6	5.9	-2.0	98.0	·	·	·	·
CSCCC(NC(=O)c1ccccc1Cl)C(=O)N(C)Cc1cccs1 (centres undefined)	99.0	5.5*	·	·	-1.0	99.0	101.1	0.0	106.3	0.1
Nc1cc(Nc2ccccc2)c2nonc2c1[N+](=O)[O-]	96.0	1.4*	·	·	-2.0	102.0	105.0	0.0	93.0	-0.3
O=C(COC(=O)CC1CCCC1)Nc1ccccc1[N+](=O)[O-]	·	0.9*	·	·	·	·	88.5	-0.3	99.7	-0.1
C=CCN(CC=C)C(=O)c1ccc(OC2CCN(S(=O)(=O)N(C)C)CC2)cc1	99.0	0.1	0.4	0.6	-1.0	101.0	·	·	·	·
Cc1ccc(S(=O)(=O)N(C)c2ccc(C(=O)Nc3c(C)n(C)n(-c4ccccc4)c3=O)cc2)cc1	91.0	-0.1	0.6	-1.8	-4.0	97.0	·	·	·	·
COCCn1c(=NC(=O)c2ccc(S(=O)(=O)N3CCc4ccccc4C3)cc2)sc2cc(OC)ccc21	92.0	-0.1	-3.0	-10.5	-1.0	91.0	·	·	·	·
NS(=O)(=O)c1ccc(NC(=O)COC(=O)c2cnccn2)cc1	91.0	-0.2	-0.9	-7.5	-3.0	93.0	·	·	·	·
CCN(CC)c1ccc(/C=C2\C(=O)c3ccc(C(=O)O)cc3C2=O)cc1	93.0	5.8*	88.2*	134.6*	-2.0	94.0	208.5*	2.7	667.9*	0.0
COc1ccc(C2CC(c3ccccc3)=NN2C(=O)c2cccs2)cc1 (centres undefined)	96.0	0.0	3.7	6.5	0.0	99.0	·	·	·	·
CC(=O)c1sc(Nc2nc3cc4c(cc3s2)OCO4)nc1C	103.0	·	-0.7	-6.3	0.0	104.0	·	·	·	·
Cc1cccc(NC(=O)c2cc3cc([N+](=O)[O-])ccc3s2)n1	97.0	1.1*	-0.3	-0.3	-8.0	94.0	98.9	-0.3	98.1	-0.1
O=[N+]([O-])c1ccc2cn(-c3ccccc3)nc2c1	95.0	-0.6	3.9	48.3	-1.0	94.0	·	·	·	·
CC(C)Oc1ccc(/C=N/NC(N)=S)cc1	108.0	0.0	-0.1	8.3	14.0	100.0	·	·	·	·
Cc1ccc(-n2c(C)cc(/C([O-])=C(/C(=S)Nc3ccc(F)c(Cl)c3)[n+]3ccccc3)c2C)cc1	99.0	0.9*	0.5	2.8	-1.0	99.0	101.4	0.2	93.5	0.0
Cc1ccc(S(=O)(=O)N2CCN(C(=O)CC(C)n3cncn3)CC2)cc1C (centres undefined)	99.0	0.0	·	·	1.0	98.0	·	·	·	·
Cc1cc(N2CCOCC2)nc2ccc(Cl)cc12	99.0	-0.3	·	·	1.0	102.0	·	·	·	·
SMILES	MEKK2 WT-MEK5	Efflux pump mplx	ABCB1 block	ABCG2 inh	MEKK2mut PB1 HTS	MEKK3 PB1 HTS	Yeast cmpd fluor	CaMdr1 efflux inh	Cdr2 pump inh	CaCdr1 efflux inh
COc1ccc(N2CCn3c2nc2c3c(=O)n(CCc3ccccc3)c(=O)n2C)c(OC)c1	99.0	·	2.1	3.1	1.0	109.0	·	·	·	·
CCCCSC1=N/C(=C/c2ccsc2)C(=O)N1c1ccccc1	100.0	5.8*	1.1	8.3	-2.0	99.0	105.0	-0.1	93.0	0.0
CCOC(=O)Cc1cc(-c2ccc(OC)cc2)nc2ccc3ccccc3c12	106.0	10.2*	0.1	4.5	0.0	103.0	90.5	0.0	105.7	-0.1
CCc1cccc(CC)c1NC(=S)N1CCn2cccc2C1c1cccnc1 (centres undefined)	111.0	-0.1	0.5	0.8	6.0	96.0	·	·	·	·
CN(C(=O)N1CCN(S(=O)(=O)c2ccccc2)CC1)c1ccccc1	99.0	0.1	1.1	18.2	0.0	99.0	·	·	·	·
Nc1nonc1-n1nnc(C(=O)N/N=C/c2c(Cl)cccc2Cl)c1CSC1=NCCS1	95.0	0.0	·	·	-13.0	101.0	80.1	0.0	89.0	-0.2
